Rows were chosen to be rich in hits. Some 3% of all compounds tested hit in one or more screens of this group.
M4 antag – human M4 muscarinic receptor antagonists, primary screen, CHO cells, Fluo-8 calcium fluorescence; Muscarinic acetylcholine receptor M4 (Homo sapiens), P08173; CHO-hM4 cells, ACh EC80; inhibition, % at 3 µM; hit rate 0.73% among 360,000; AID 624125, 2012;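 active = inhibition above its plate's cutoff, the mean inhibition of sample wells plus 3 SD, cut at about 27% in these data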
M4 ag – human M4 muscarinic receptor agonists, primary screen, CHO-K1 cells, Fluo-8 calcium fluorescence; Muscarinic acetylcholine receptor M4 (Homo sapiens), P08173; CHO-K1 hM4/Gqi5; vehicle 0%, full acetylcholine response 100%; activation, % at 3 µM; hit rate 0.14% among 360,000; AID 624127, 2012;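 active = activation above the run mean over all test wells plus 3 SD, cut at about 32% in these data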;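 also: peak over basal fluorescence ratio per well then scaled between controls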
CHRM4 PAM – human M4 muscarinic receptor positive allosteric modulators, primary screen, CHO-K1 cells, Fluo-8 calcium fluorescence; CHO-K1 hM4/Gqi5, ACh EC20; 0% = ACh EC20, 100% = maximal ACh; activation, % at 3 µM; hit rate 0.4% among 360,000; AID 624126, 2012;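 active = activation above its plate's cutoff, the mean activation of sample wells plus 3 SD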
TAAR1 agonist – human TAAR1 agonists, primary screen, Fluo-8 calcium fluorescence, CHO RD-HGA16 cells. Trace amine-associated receptor 1 (Homo sapiens), Q96RJ0. vehicle wells 0%, saturating PEA agonist 100%. activation, % at 3 µM. hit rate 0.99% among 360,000;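 active = activation above the mean activation of all test compounds in the run plus 3 SD, cut at about 38% in these data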
Target sequence (Q96RJ0 whole entry, looked up): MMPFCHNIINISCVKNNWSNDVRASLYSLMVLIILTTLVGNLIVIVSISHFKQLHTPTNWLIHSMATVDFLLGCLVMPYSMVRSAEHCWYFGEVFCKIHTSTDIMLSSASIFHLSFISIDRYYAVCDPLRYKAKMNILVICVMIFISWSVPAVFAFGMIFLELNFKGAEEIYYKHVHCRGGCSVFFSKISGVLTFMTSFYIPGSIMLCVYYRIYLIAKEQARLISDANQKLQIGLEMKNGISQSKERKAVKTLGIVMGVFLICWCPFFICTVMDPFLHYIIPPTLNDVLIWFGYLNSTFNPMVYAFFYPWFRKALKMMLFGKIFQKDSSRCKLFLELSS
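Signal – calcium-sensitive Fluo-8 signal, excitation 470-495, emission 515-575 nm · System – RD-HGA16 (CHO) cells co-expressing Gα16 and hTAAR1 · Incubation – 17-24 h seeding, 75 min 37 °C dye, 30 min RT · Compound dosing – 3 µM single concentration · Repeats – no replicates (n 1)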
TAAR1 antagonist – human TAAR1 antagonists, primary screen, Fluo-8 calcium fluorescence, CHO RD-HGA16 cells; Trace amine-associated receptor 1 (Homo sapiens), Q96RJ0; antagonist; inhibition, % at 3 µM; hit rate 1.5% among 360,000;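 active = inhibition above a per-plate cutoff, the mean inhibition of test compounds on that plate plus 3 SD, cut at about 49% in these data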
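System: CHO RD-HGA16 cells bearing hTAAR1. Reagent: EC80 β-phenethylamine stimulus. Schedule: seeding 17-24 h prior, 75-min 37 °C, 30-min RT dye loading. Signal: Fluo-8 intracellular calcium dye fluorescence, real-time kinetic reads. Read-out: % inhibition from peak post-agonist over basal fluorescence ratio. Benchmarks: vehicle wells and EC80 agonist wells. Replicates: n of 1.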
TAAR1 ag confirm – human TAAR1 agonists, retest of hits, confirmation, Fluo-8 calcium fluorescence, CHO RD-HGA16 cells; activation, % at 3 µM; scaled: DMSO 0%, maximal phenethylamine 100%; shares compounds with TAAR1 agonist; hit rate 82% among 2,400;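 active = activation above a cutoff set at the run's mean compound activation plus 3 SD, cut at about 39% in these data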
Ga16 nonsel ag – nonselective calcium mobilization agonists, CHO-Ga16 cells, counter-screen for hTAAR1 agonist project, cell-based, fluorescence, CHO-Ga16 parental line | shares compounds with TAAR1 agonist | Fluo-8 calcium fluorescence; normalized to maximal ATP response, DMSO zero | activation, % at 3 µM | hit rate 50% among 2,400 | AID 651787, 2012;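 active = activation above the run cutoff, the mean activation over all tested wells plus 3 SD, cut at about 12% in these data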
TAAR1 desens – TAAR1 desensitization by agonist hits, confirmation, counter-screen for TAAR1 agonist project, cell-based, fluorescence, tachyphylaxis | hit rate 46% among 2,400 | inhibition, % at 3 µM | CHO RD-HGA16 hTAAR1, Fluo-8 calcium, beta-PEA response inhibition | shares compounds with TAAR1 agonist;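 active = inhibition above the run cutoff, the mean inhibition of all test compounds plus 3 SD, cut at about 49% in these data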;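 also: beta-PEA stimulus applied at its EC80; loss of beta-PEA calcium signal after compound pretreatment read as receptor desensitization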
Ga16 antag count – inhibition of ATP-evoked calcium response in CHO-Ga16 cells, counter-screen for TAAR1 agonist project, cell-based, fluorescence; CHO-Ga16 ATP-induced calcium, Fluo-8 fluorescence; shares compounds with TAAR1 agonist; hit rate 39% among 2,400; inhibition, % at 3 µM;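 active = inhibition above the plate's mean compound inhibition plus 3 SD, computed per plate, cut at about 22% in these data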
Of the large screens only hits and unclear results are named; the others gave an inactive call (follow-up assays come after a bar, where shown).

NS(=O)(=O)c1ccc(CCNC(=O)COC(=O)CCc2c[nH]c3ccccc23)cc1	none
CCS(=O)(=O)N1CCC2(CC1)OCCN2S(=O)(=O)c1ccccc1	none
CCOC(=O)[C@]12CCC=C1N(Cc1ccco1)C(=O)[C@H](CC(=O)NCCc1ccccc1OC)C2	TAAR1 agonist 62 | TAAR1 ag confirm 69 | Ga16 nonsel ag inactive | TAAR1 desens inactive | Ga16 antag count inactive
COc1ccc(CC(N)c2csc(Nc3nncc4ccccc34)n2)cc1 (stereo unspecified)	TAAR1 agonist 61 | TAAR1 ag confirm 82 | Ga16 nonsel ag 34 | TAAR1 desens 52 | Ga16 antag count 32
O=C(O)C1C2C=CC(C2)C1C(=O)NCCCc1ccccc1 (stereo unspecified)	TAAR1 agonist 76 | TAAR1 ag confirm 80 | Ga16 nonsel ag inactive | TAAR1 desens inactive | Ga16 antag count inactive
Nc1nc(Nc2ccccc2)nc2ccccc12	TAAR1 agonist 103, TAAR1 antagonist 91 | TAAR1 ag confirm 95 | Ga16 nonsel ag inactive | TAAR1 desens 100 | Ga16 antag count inactive
CC1(C)C(=O)Nc2ccccc2N1C(=O)COC(=O)C1CCCCC1	none
OCCNCc1cc(Br)ccc1OCc1ccc(Cl)cc1Cl	TAAR1 agonist 56 | TAAR1 ag confirm 79 | Ga16 nonsel ag 49 | TAAR1 desens 51 | Ga16 antag count 41
Cc1ccc(Nc2nc(N)c3ccccc3n2)cc1Cl	TAAR1 agonist 50 | TAAR1 ag confirm 83 | Ga16 nonsel ag 24 | TAAR1 desens 75 | Ga16 antag count inactive
COc1cc(OC)c(NC(=O)C(Sc2nc(C)cc(C)c2C#N)c2ccccc2)cc1Cl (stereo unspecified)	none (no result: M4 antag, M4 ag, CHRM4 PAM)
CCc1cnc(Nc2nc(C(N)Cc3ccc(Cl)cc3)cs2)nc1 (stereo unspecified)	TAAR1 agonist 51 | TAAR1 ag confirm 70 | Ga16 nonsel ag 32 | TAAR1 desens inactive | Ga16 antag count 28
COc1ccc(CCN2CCC(Nc3nc4ccccc4n3Cc3ccc(F)cc3)CC2)cc1	TAAR1 agonist 59 | TAAR1 ag confirm 54 | Ga16 nonsel ag 20 | TAAR1 desens inactive | Ga16 antag count inactive
Cc1ccc(C)c(N2CN(CCC3=CCCCC3)CNC2=S)c1	TAAR1 agonist 59 | TAAR1 ag confirm 53 | Ga16 nonsel ag inactive | TAAR1 desens 59 | Ga16 antag count inactive
CCCCCCCCN1C(=O)[C@H](CC(=O)NCCc2ccccc2OC)C[C@@]2(C(=O)OCC)CCC=C12	TAAR1 agonist 59 | TAAR1 ag confirm 80 | Ga16 nonsel ag inactive | TAAR1 desens inactive | Ga16 antag count inactive
O=C(Nc1cccs1)Nc1nnc([C@@H]2C[C@H](O)[C@@H](CO)O2)s1	none
O=C(CSc1n[nH]c(-c2ccccc2)n1)NC(=O)NCc1ccco1	none (no result: TAAR1 agonist, TAAR1 antagonist) | Ga16 nonsel ag inactive | Ga16 antag count inactive
c1ccc(CCNC2=NCCS2)cc1	TAAR1 agonist 50 | TAAR1 ag confirm 75 | Ga16 nonsel ag inactive | TAAR1 desens inactive | Ga16 antag count inactive
CCCCN(C(=O)C1CCC1)c1c(N)n(CCC)c(=O)[nH]c1=O	none
N#Cc1cccc(NC(=O)CSc2ccc3c4c(cccc24)C(=O)c2ccccc2-3)c1	TAAR1 agonist 86, TAAR1 antagonist 87 | TAAR1 ag confirm 47 | Ga16 nonsel ag 57 | TAAR1 desens 73 | Ga16 antag count 77
CCc1nc2c(OCC3CCCCC3)cccn2c1N(C)C(=O)c1ccccc1F	none
CCN1CCN(CC(=O)N2N=C(c3cccs3)CC2c2ccc(OC)c(OC)c2)C(=O)C1=O (stereo unspecified)	none
CCCN1CNC(=S)N(c2cc(C)ccc2C)C1	none
O=C(O)COc1ccccc1C1C2C(=O)N(c3ccc(F)cc3)C(=O)C2ON1c1ccccc1 (stereo unspecified)	none
CCCCC(CC(O)COCC(C)C)C(=O)NN (stereo unspecified)	none
O=S1(=O)CCN(Cc2cccnc2)CC1	none
COc1ccc(NC(=O)COC(=O)c2cc(OC)c(OC)c(OC)c2)c([N+](=O)[O-])c1	none
C[C@H](CO)N1C[C@H](C)[C@@H](CN(C)C(=O)Nc2ccc3c(c2)OCCO3)OCc2cn(nn2)CCCC1=O	none (no result: M4 antag, M4 ag, CHRM4 PAM)
Cc1cc(NC(=O)CSCC(=O)Nc2ccc(Cl)c(C(F)(F)F)c2)no1	none
O=C(Nc1cc([N+](=O)[O-])ccc1Cl)C(Sc1ccccc1)c1ccccc1 (stereo unspecified)	none
COc1ccc(-c2csc(NC(=O)c3cc(C)on3)c2C#N)cc1OC	TAAR1 agonist 46.1 | TAAR1 ag confirm inactive | Ga16 nonsel ag inactive | TAAR1 desens inactive | Ga16 antag count inactive
Cc1ccc(-n2sc3ccccc3c2=O)cc1S(=O)(=O)N1CCCCC1	TAAR1 agonist 70.1 | TAAR1 ag confirm inactive | Ga16 nonsel ag 14.1 | TAAR1 desens inactive | Ga16 antag count inactive
O=C(NCCS(=O)(=O)NCCc1ccccc1)c1ccc2c(c1)OCO2	none (no result: TAAR1 agonist, TAAR1 antagonist) | Ga16 nonsel ag inactive | Ga16 antag count inactive
COCc1[nH]nc2c1C(c1cccc(C(F)(F)F)c1)NC2=O (stereo unspecified)	none (no result: M4 antag, M4 ag, CHRM4 PAM)
CC(=O)NCCc1ccc(O)cc1	none
CCN(CC)CCOC(=O)C1(c2ccccc2)CCOCC1	none
CCCCN(C(=O)NC(=O)Nc1cccc(C)c1C)S(C)(=O)=O	TAAR1 agonist 70 | TAAR1 ag confirm 58 | Ga16 nonsel ag 19 | TAAR1 desens inactive | Ga16 antag count inactive
CCCCCCC12Cc3cc(OC)c(OC)cc3C(O1)C1=C(O2)C(C)(C)CCC1=O (stereo unspecified)	none (no result: M4 antag, M4 ag, CHRM4 PAM)
COc1ccc2c(c1)[C@@H](NC(=O)c1ccncc1)[C@H](C)[C@H]2c1ccccc1	none (no result: M4 antag, M4 ag, CHRM4 PAM)
CC(C(=O)NC1CCCC1)N1CCN(Cc2ccccc2)CC1 (stereo unspecified)	none
Clc1cccc(Cl)c1CSc1nnc(-c2ccncc2)s1	TAAR1 agonist 117.0, TAAR1 antagonist 78.5 | TAAR1 ag confirm 128.2 | Ga16 nonsel ag 116.6 | TAAR1 desens 99.6 | Ga16 antag count 74.8

Source: PubChem
